Sampled rows, rich in hits. Any-hit rate of the full collection: about 2.1%.
PABP FP inh = PABP poly(A) RNA binding inhibitors, primary screen, biochemical, fluorescence polarization, uHTS | 290,000 compounds, 1% hits | inhibition, % at 35 µM | Polyadenylate-binding protein 1 (Homo sapiens), P11940;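 note: calls also rest on retests at 20 µM and on dose response follow-up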
eIF4H FP inh = human eIF4H binding inhibitors, primary screen, translation initiation inhibitor project, biochemical, uHTS, fluorescence polarization | Eukaryotic translation initiation factor 4H (Homo sapiens), Q15056 | eIF4H fluorescence polarization binding assay | inhibition, % at 35 µM | 290,000 compounds, 0.94% hits | AID 2012, 2009;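 note: calls also rest on retests at 20 µM and on dose response follow-up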
ZTA counter = blocks Epstein-Barr virus ZTA, an EBNA-1 counter-screen | inhibition, % at 11 µM | 320,000 compounds, 0.15% hits | ZTA-DNA binding, fluorescence polarization | P03206; in the data active = inhibition above about 33%
Target sequence (P03206 whole entry, looked up): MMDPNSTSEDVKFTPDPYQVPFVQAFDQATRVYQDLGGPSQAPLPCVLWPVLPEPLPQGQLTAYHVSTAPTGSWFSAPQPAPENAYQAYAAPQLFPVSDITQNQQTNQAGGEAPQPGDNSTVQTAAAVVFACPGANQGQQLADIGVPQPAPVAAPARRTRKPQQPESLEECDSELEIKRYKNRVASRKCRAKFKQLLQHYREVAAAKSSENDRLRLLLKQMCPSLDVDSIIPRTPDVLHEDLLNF
HCV NS3 hel inh = inhibitors of HCV NS3 helicase, primary screen, biochemical, Cy5 molecular beacon fluorescence; NS3 helicase DNA unwinding; 290,000 compounds, 0.56% hits; inhibition, % at 10.9 µM; AID 1800, 2009; Hepatitis C virus NS3 helicase;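 active = inhibition above the mean of all tested compounds plus 3 SD, set per campaign, cut at about 35% in these data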;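 note: 0% = DMSO wells and 100% = thioflavine S control wells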
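assay system = NS3 helicase fragment of HCV | buffer or medium = MOPS pH 6.5, MgCl2, DTT, Tween20, BSA | timing = 60 min unwinding reaction at 25 °C after ATP addition | signal = Cy5 beacon fluorescence read at start and 1 h | read-out basis = % inhibition of unwinding | control set = low DMSO, high thioflavine S at 110 µM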
MLLE-PAM2 inh = inhibitors of PABP1 MLLE–PAM2 peptide binding, primary screen, biochemical, fluorescence polarization, FITC-PAM2, GST-MLLE; inhibition, % at 20 µM; 360,000 compounds, 0.36% hits; Polyadenylate-binding protein 1 (Homo sapiens), P11940; in the data active = inhibition above about 35%, passing the limit was not always enough;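 note: plate controls were DMSO wells with GST-MLLE for no effect and wells lacking GST-MLLE protein for full effect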
EBNA-1 inhibitor = EBNA-1 DNA-binding inhibitors, primary screen, biochemical, fluorescence polarization; 300,000 compounds, 0.34% hits; inhibition, % at 14.8 µM; in the data active = inhibition above about 28%
EBNA-1 inh conf = EBNA-1 DNA-binding inhibitors, retest, confirmation, biochemical, fluorescence polarization, triplicate | shares compounds with EBNA-1 inhibitor | Recombinant EBNA-1 DBD, Cy5-DNA fluorescence polarization | inhibition, % at 14.8 µM | 830 compounds, 35% hits;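 active = mean inhibition across replicates above a set limit taken from the earlier primary screen, cut at about 28% in these data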;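 note: plate controls were EBNA-1 protein with DMSO for no effect and wells lacking EBNA-1 for full effect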
ZTA counter trip = EBV Zta DNA binding inhibitors, counter-screen for EBNA-1 inhibitor project, biochemical, fluorescence polarization, triplicate; shares compounds with EBNA-1 inhibitor; Zta-ZRE DNA binding, Cy5 fluorescence polarization; inhibition, % at 11.1 µM; 830 tested, under 10 active;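 active = mean inhibition over triplicates above a set limit taken from the primary EBNA-1 screen, cut at about 37% in these data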;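 note: purified full length Zta protein with Cy5 labeled ZRE DNA probe; 0% = Zta with DMSO and 100% = wells lacking Zta protein; inhibitors lower polarization by freeing the labeled DNA probe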
An asterisk follows results filed as active; / = no result given; + = active, no number. Unless noted, the rule behind the calls is not given here.

SMILES	PABP FP inh	eIF4H FP inh	ZTA counter	HCV NS3 hel inh	MLLE-PAM2 inh	EBNA-1 inhibitor	EBNA-1 inh conf	ZTA counter trip
CN1C(=O)CC(C(=O)Nc2ccccc2F)SC1=Nc1ccc2c(c1)OCO2 (configuration not stated)	-8	0	-2	-4	5	28*	50*	4
CC1CC(C)CN(S(=O)(=O)c2ccc(C(=O)NCc3ccc4c(c3)OCO4)cc2)C1 (configuration not stated)	4	-3	-3	-4	1	53*	-18	-17
N=C1/C(=C\c2ccc(-c3cccc(C(=O)O)c3)o2)C(=O)N=C2SC=C(c3ccccc3)N12	60*	58*	-8	18	-79	32*	36*	19
O=C(/C=C/c1cccs1)N1CCC2(CC1)Oc1ccc(Cl)cc1C(=O)C21CC(c2ccccc2)=NO1 (configuration not stated)	-7	-4	-17	/	4	5	/	/
O=C(CSc1nc2ccc(NC(=O)CSc3nnnn3-c3ccccc3)cc2s1)Nc1ccccc1	-1	-1	-3	5	-11	49*	61*	0
COc1ccc(NC(=O)CCc2nnc3ccc(NCc4ccco4)nn23)cc1	0	2	-20	16	2	-3	/	/
CCOC(=O)c1sc(N2C(=O)C(O)=C(C(=O)c3ccc(C)o3)C2c2cccc([N+](=O)[O-])c2)nc1C (configuration not stated)	-2	-3	23	1	-5	33*	17	-20
COc1cccc(/C=N/NC(=O)C(=O)Nc2ccccc2OC(F)(F)C(F)F)c1	-7	-6	13	11	-24	30*	24	5
CNc1nc(-c2c[nH]c3ccccc23)cs1	33	5	31	-11	-92	9	/	/
CCOC(=O)Nc1ccc2c(COC(=O)CN(C)S(=O)(=O)c3ccc(C)cc3)cc(=O)oc2c1	/	/	0	/	-2	56*	20	20
Cc1ccc2[nH]c3c(=O)n(Cc4ccco4)cnc3c2c1	3	0	15	-5	5	51*	55*	4
S=c1[nH]nc(-c2ccccn2)n1/N=C/c1cccc(Cl)c1	-3	0	-10	1	-27	-16	/	/
COc1ccc(CNS(=O)(=O)NCc2ccc(C)cc2)cc1	5	-12	7	-11	4	56*	12	-12
COC(=O)Cc1c(C)c2ccc(OC3CCCCC3=O)c(C)c2oc1=O (configuration not stated)	-6	-17	24	-17	15	125*	-1	-4
CCCCN1C(=O)C2(NNc3ccccc3O2)c2ccccc21 (configuration not stated)	19	10	-21	18	-87	-14	/	/
COc1ccc(CCNC(=O)c2sc(=S)n(C)c2N)cc1	8	-5	-10	10	43*	28*	3	-5
Cc1cc(C)c2c(N)c(C(=O)Nc3ccc(C)c(C)c3)sc2n1	5	0	23	-5	27	-1	/	/
COc1ccccc1Nc1nnc(SCC(=O)NC(=O)Nc2ccc3c(c2)OCCO3)s1	6	-2	5	9	-13	36*	15	11
Cc1cc(N2CCOCC2)ccc1/C=C1\NC(=O)N(CC(=O)Nc2ccccc2C)C1=O	6	-4	12	4	-20	42*	6	-5
CCn1nnc(-c2ccccc2NC(=O)c2ccc(-n3cnnn3)cc2)n1	-1	11	3	1	-6	4	/	/
Cc1cnc(C(=O)Nc2ccc(S(=O)(=O)N(C(C)C)C(C)C)cc2)cn1	4	-1	0	-1	6	28*	-1	0
CCS(=O)(=O)N1CCN(S(=O)(=O)c2ccc3ccccc3c2)CC1	-2	-2	-4	-1	5	2	/	/
COc1ccc(CCN2CC(C(=O)N(C)Cc3cccnc3)CC2=O)cc1OC (configuration not stated)	/	/	5	/	7	/	/	/
CCOC(=O)C1=C(C)NC2=C(C(=O)c3ccccc32)C1c1ccc(O)cc1 (configuration not stated)	5	1	-26	-1	7	4	/	/
O=C(c1ccc2c(=O)n(Cc3ccco3)c(=S)[nH]c2c1)N1CCN(c2ccccc2)CC1	4	8	-27	1	-48	40*	-1	-1
SMILES	PABP FP inh	eIF4H FP inh	ZTA counter	HCV NS3 hel inh	MLLE-PAM2 inh	EBNA-1 inhibitor	EBNA-1 inh conf	ZTA counter trip
CC(NC(=O)COc1ccc(/C=N/NC(=O)C(=O)Nc2ccccc2Br)cc1)c1ccccc1 (configuration not stated)	-9	-8	-10	-7	19	34*	50*	9
O=C(CN1CCc2ccccc2C1)Nc1cc(S(=O)(=O)N2CCOCC2)ccc1N1CCOCC1	-5	-2	-7	6	-2	-7	/	/
COC(=O)CSc1nnc(COc2ccc([N+](=O)[O-])cc2)n1C	14	6	-1	0	0	0	/	/
CCS(=O)(=O)N1CCN(S(=O)(=O)c2ccc(S(=O)(=O)NC3CC3)cc2)CC1	3	0	19	5	5	48*	44*	16
COc1ccc(-c2csc3ncnc(N4CCN(c5cccc(C)c5C)CC4)c23)cc1	-3	1	-18	13	-15	1	/	/
Cc1cc(C)cc(NC(=O)CSc2nc(=O)n(CCN3CCOCC3)c3c2CCCC3)c1	/	/	-6	/	-7	1	/	/
O=C(CSc1ccc(-c2ccccc2)nn1)c1ccccc1	11	7	-5	-9	18	40*	-12	-5
COc1ccc(NC(=O)COC(=O)CNS(=O)(=O)c2ccccc2)cc1OC	-7	-5	-11	-2	5	-3	/	/
CCOc1ccc(Nc2ncnc3c2nnn3Cc2ccccc2)cc1	2	-3	-2	-6	-1	36*	9	-8
COc1ccc(Cn2cccc(NC(=O)Nc3cccc(C#N)c3)c2=O)cc1	3	-5	24	-9	12	106*	117*	1
Cc1ccc(-c2cc(C(=O)NN3CCOCC3)c3cc(Br)ccc3n2)o1	3	-2	-5	9	24	-1	/	/
O=c1c(C(c2ccccc2)c2c(O)sc3ccccc3c2=O)c(O)sc2ccccc12	39	36	23	24	15	60*	38*	39*
O=C(c1ccc(OC2CCN(CCc3ccccc3)CC2)cc1)N1CCCC(CCCO)C1 (configuration not stated)	-4	-12	1	7	15	1	/	/
O=C(COC(=O)/C=C/c1ccc([N+](=O)[O-])cc1)NCC1CCCO1 (configuration not stated)	8	7	5	-9	-3	-3	/	/
